RBBP9 inhibitor = inhibitors of human serine hydrolase RBBP9 | O75884 | recombinant RBBP9, FP-Rh probe fluorescence polarization | inhibition, % at 7.94 µM | actives 0.2% (n = 220,000);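 active = inhibition above the campaign mean of all tested compounds plus 3 SD, cut at about 14% in these data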;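 note: plate controls were DMSO wells with RBBP9 for no effect and wells lacking RBBP9 protein for full effect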
Target sequence (O75884 whole entry, looked up): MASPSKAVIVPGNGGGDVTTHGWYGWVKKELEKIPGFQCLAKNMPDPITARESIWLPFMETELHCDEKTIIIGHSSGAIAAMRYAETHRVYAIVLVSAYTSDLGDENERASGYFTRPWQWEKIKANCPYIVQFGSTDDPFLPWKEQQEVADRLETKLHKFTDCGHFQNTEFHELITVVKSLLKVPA
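System: RBBP9 protein / Quantity: 2.5 µM RBBP9 dispensing solution, before mixing / Also added: Serine-hydrolase probe FP-Rh, 375 nM pre-mixing / Dosing: 7.94 µM single dose, 0.794% DMSO / Timing: enzyme-compound preincubation 30 min, then probe labeling 45 min, 25 °C / Signal: FP readout at 525/598 nm / Controls: DMSO-treated enzyme wells and wells lacking RBBP9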
ALR H2O2 inh = blocks human ALR sulfhydryl oxidase activity | P55789 | purified ALR, DTT oxidation, H2O2 HRP-luminol luminescence | inhibition, % (test concentration not listed) | actives 3.8% (n = 290,000) | AID 485317;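 active = mean replicate inhibition above about 79%, with every replicate also reaching it, limit read from the data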
Target sequence (P55789 whole entry, looked up): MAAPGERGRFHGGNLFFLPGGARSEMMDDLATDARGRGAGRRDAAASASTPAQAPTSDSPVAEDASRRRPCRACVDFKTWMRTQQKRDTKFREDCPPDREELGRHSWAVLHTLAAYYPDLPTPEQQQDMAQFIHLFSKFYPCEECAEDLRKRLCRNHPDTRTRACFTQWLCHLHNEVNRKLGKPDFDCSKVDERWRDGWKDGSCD
SUMO HTRF inh = SUMOylation inhibition. P63279. HTRF SUMOylation assay, SAE1/SAE2 + UBC9, in vitro. inhibition, % at 35 µM. actives 0.36% (n = 290,000). AID 2006; in the data active = inhibition above about 50%, passing the limit was not always enough
PREPL inhibitor = inhibitors of human prolyl oligopeptidase-like enzyme PREPL. Q4J6C6. recombinant PREPL, fluorescence polarization activity-based probe. inhibition, % at 5.96 µM. actives 0.68% (n = 320,000). AID 2751; in the data active = inhibition above about 43%;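 note: 0% = enzyme with DMSO and 100% = wells lacking enzyme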
UBC13 inh = human UBC13 polyubiquitination inhibition | actives 0.47% (n = 330,000) | inhibition, % at 20 µM | UBC13 polyubiquitin chain formation, TR-FRET | P61088; in the data active = inhibition above about 45%, passing the limit was not always enough
Target sequence (P61088 whole entry, looked up): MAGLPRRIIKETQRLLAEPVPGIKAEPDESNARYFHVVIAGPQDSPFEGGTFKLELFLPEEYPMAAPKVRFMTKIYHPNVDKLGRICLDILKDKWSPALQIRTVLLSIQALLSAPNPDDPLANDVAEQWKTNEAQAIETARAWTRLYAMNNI
Rin1-Abl PPI inh = blocks binding of human Rin1 to Abl; inhibition, % at 7.35 µM; TR-FRET Rin1/Abl binding, biochemical; P00519+Q13671; AID 588664; actives 0.4% (n = 360,000); in the data active = inhibition above about 5%, passing the limit was not always enough
An asterisk follows results filed as active. This is a sample that favours compounds with a hit; in the whole collection about 4.3% have one here.

What do the screens show for `O=C(CN1CCN(c2ccc(O)cc2)CC1)NCC(=O)Nc1ccc(F)c(F)c1F`?
ALR H2O2 inh: 92*; PREPL inhibitor: 14; UBC13 inh: -9; Rin1-Abl PPI inh: -2

How did CC1CCCN(C(=O)CNS(=O)(=O)c2cccs2)C1 (centres undefined) do in these assays?
ALR H2O2 inh: 6; SUMO HTRF inh: -8; PREPL inhibitor: 7; UBC13 inh: 4; Rin1-Abl PPI inh: 1

What do the screens show for `COc1cc(C(=O)CCN2CCC(c3ccccc3)C2)cc(OC)c1OC` (centres undefined)?
RBBP9 inhibitor: -4; ALR H2O2 inh: 98*; SUMO HTRF inh: -6; PREPL inhibitor: -2; UBC13 inh: 1; Rin1-Abl PPI inh: -5

What do the screens show for `CCOc1ccc2nc(NC(=O)CSc3ccc(Cl)cc3)sc2c1`?
RBBP9 inhibitor: -1; ALR H2O2 inh: -28; SUMO HTRF inh: -12; PREPL inhibitor: 14; UBC13 inh: -5; Rin1-Abl PPI inh: -1

What do the screens show for `NC(=O)COc1ccc(C(=O)NCC2(N3CCOCC3)CCCCC2)cc1`?
ALR H2O2 inh: -3; PREPL inhibitor: 1; UBC13 inh: -3; Rin1-Abl PPI inh: 1

Results for Cc1ccc(C)c(N=Nc2ccc(O)c3ncccc23)c1 ?
RBBP9 inhibitor: 5; ALR H2O2 inh: -18; SUMO HTRF inh: -17; PREPL inhibitor: 4; UBC13 inh: -150; Rin1-Abl PPI inh: 0

How did CCOc1cc(/C=C2\SC(=S)N(Nc3ccccc3)C2=O)ccc1O do in these assays?
RBBP9 inhibitor: -80; ALR H2O2 inh: 81*; SUMO HTRF inh: -31; PREPL inhibitor: -106; UBC13 inh: -90; Rin1-Abl PPI inh: -2

How did CCc1nc(SCc2cccnc2)[nH]c(=O)c1C do in these assays?
RBBP9 inhibitor: 5; ALR H2O2 inh: 99*; SUMO HTRF inh: -6; PREPL inhibitor: 0; UBC13 inh: -4; Rin1-Abl PPI inh: -4

How did Cc1cccc(OCC(=O)Nc2ccc3c(c2)nc2n3CCOC2)c1 do in these assays?
ALR H2O2 inh: -7; SUMO HTRF inh: 17; PREPL inhibitor: 23; UBC13 inh: 1; Rin1-Abl PPI inh: -3

Results for COc1cc(/C=C(/NC(C)=O)C(=O)O)cc(Cl)c1OCc1ccc(Br)cc1 ?
RBBP9 inhibitor: -6; ALR H2O2 inh: 95*; SUMO HTRF inh: 19; PREPL inhibitor: -2; UBC13 inh: -4; Rin1-Abl PPI inh: -1

How did CC(=O)/C(=N\Nc1ccccc1)Sc1nnc(-c2ccccc2)n1-c1ccccc1 do in these assays?
RBBP9 inhibitor: 1; ALR H2O2 inh: 2; SUMO HTRF inh: -3; PREPL inhibitor: -2; UBC13 inh: -2; Rin1-Abl PPI inh: -4

What do the screens show for `Cc1cc(C(=O)CSc2n[nH]c(N)n2)c(C)n1C1CC1`?
RBBP9 inhibitor: -1; ALR H2O2 inh: 7; SUMO HTRF inh: 24; PREPL inhibitor: 9; UBC13 inh: 11; Rin1-Abl PPI inh: -5

How did C/C(=N/NC(=O)Nc1ccccc1)c1ccc(C)cc1 do in these assays?
RBBP9 inhibitor: -4; ALR H2O2 inh: -5; SUMO HTRF inh: 0; PREPL inhibitor: 7; UBC13 inh: -4; Rin1-Abl PPI inh: 2

What do the screens show for `NNC(=O)c1cccc(COc2ccc(Br)cc2)c1`?
RBBP9 inhibitor: -10; ALR H2O2 inh: 97*; SUMO HTRF inh: -3; PREPL inhibitor: -17; UBC13 inh: -21; Rin1-Abl PPI inh: -2

What do the screens show for `CN1CCN(CCCNC(=O)c2ccc3c(c2)N(Cc2ccccc2)CCS3)CC1`?
RBBP9 inhibitor: -6; ALR H2O2 inh: 99*; SUMO HTRF inh: 18; PREPL inhibitor: 27; UBC13 inh: 30; Rin1-Abl PPI inh: -4

Results for Cc1ccc(NC(=S)NNC(=O)c2nn(C)cc2Cl)cc1 ?
RBBP9 inhibitor: -14; ALR H2O2 inh: 91*; SUMO HTRF inh: -74; PREPL inhibitor: -2; UBC13 inh: -2; Rin1-Abl PPI inh: 2

How did Cc1onc(-c2ccccc2)c1C(=O)NC(=S)NNC(=O)c1ccccc1O do in these assays?
RBBP9 inhibitor: -3; ALR H2O2 inh: 30; SUMO HTRF inh: -82; PREPL inhibitor: 13; UBC13 inh: -19; Rin1-Abl PPI inh: -2

Results for O=C(COC(=O)c1c[nH]c2ccccc12)Nc1ccc([N+](=O)[O-])cc1 ?
PREPL inhibitor: 7; UBC13 inh: 3; Rin1-Abl PPI inh: 1

Results for CC(=O)Oc1cc2oc(=O)cc(C)c2cc1OC(C)=O ?
RBBP9 inhibitor: -10; ALR H2O2 inh: 89*; SUMO HTRF inh: 39; PREPL inhibitor: 11; UBC13 inh: -72; Rin1-Abl PPI inh: -5

What do the screens show for `NC(=O)NC(=O)CC1S/C(=N/N=C2\CSC(=O)N2)NC1=O` (centres undefined)?
RBBP9 inhibitor: -5; ALR H2O2 inh: 85*; SUMO HTRF inh: -23; PREPL inhibitor: -12; UBC13 inh: -14; Rin1-Abl PPI inh: 1

How did COc1ccccc1NC(=O)c1ccc(N)cc1 do in these assays?
RBBP9 inhibitor: 3; ALR H2O2 inh: -12; SUMO HTRF inh: -7; PREPL inhibitor: 10; UBC13 inh: 5; Rin1-Abl PPI inh: -3

How did COCCn1c(SCc2nc3sc(C(=O)OC)c(C)c3c(=O)[nH]2)nc2ccccc21 do in these assays?
RBBP9 inhibitor: -7; ALR H2O2 inh: -7; SUMO HTRF inh: 9; PREPL inhibitor: 6; UBC13 inh: -4; Rin1-Abl PPI inh: 1

How did COCCNc1nc(NCCN2CCNC2=O)c2sccc2n1 do in these assays?
Rin1-Abl PPI inh: -2

Results for O=C(CSc1nnc(C2CC2)n1C1CC1)N1CCN(c2ccc(O)cc2)CC1 ?
Rin1-Abl PPI inh: 4

Results for Nc1ccc(OCc2ccccc2)cc1 ?
RBBP9 inhibitor: 2; ALR H2O2 inh: 97*; SUMO HTRF inh: -1; PREPL inhibitor: 6; UBC13 inh: -1; Rin1-Abl PPI inh: -1

What do the screens show for `O=C(CCC1CCCCC1)NNC(=O)c1cnccn1`?
RBBP9 inhibitor: -1; ALR H2O2 inh: -5; SUMO HTRF inh: -2; PREPL inhibitor: 0; UBC13 inh: -8; Rin1-Abl PPI inh: 1

What do the screens show for `COc1ccc(NC(=O)CSc2c(C)n[nH]c2C)cc1`?
RBBP9 inhibitor: -8; ALR H2O2 inh: 99*; SUMO HTRF inh: 4; PREPL inhibitor: 7; UBC13 inh: 11; Rin1-Abl PPI inh: 1

What do the screens show for `COCCn1c(C)cc(C(=O)CSc2ccc(NC(C)=O)cc2)c1C`?
RBBP9 inhibitor: -16; ALR H2O2 inh: 98*; SUMO HTRF inh: 20; PREPL inhibitor: -3; UBC13 inh: 3; Rin1-Abl PPI inh: 1

Results for CC(C)(C)c1nnc2sc(SCC(=O)N3CCCc4ccccc43)nn2c1=O ?
RBBP9 inhibitor: -9; ALR H2O2 inh: 99*; SUMO HTRF inh: 5; PREPL inhibitor: 11; UBC13 inh: -9; Rin1-Abl PPI inh: -4
